Laboratory results from ChEMBL document CHEMBL4689842, “EUbOPEN Chemogenomics Library wave 1” (2021).

Tested on: Fibroblast
Assay: Multiplex assay against human fibroblast
Assay type: toxicity, cell-based
Summary of the method: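 Live cells were stained at seeding with Hoechst33342, BioTracker Green Microtubule Cytoskeleton Dye, MitoTracker Red and Annexin V Alexa Fluor 680. Following compound addition, they were imaged on a CQ1 microscope at 37°C and 5% CO2 and gated by CellPathfinder machine learning into Hoechst high-intensity objects or normal cells, with normal cells split into healthy, pyknosed or fragmented nuclei and pyknosed cells into mitotic or apoptotic. Tubulin, mitochondrial-mass and membrane-permeability phenotypes are per cents of healthy-nucleus cells.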

[1] = 12 h, 1 µM, compound concentration 1 uM, replicate 1
[2] = 12 h, 1 µM, compound concentration 1 uM, replicate 2
[3] = 12 h, 10 µM, compound concentration 10 uM, replicate 1
[4] = 12 h, 10 µM, compound concentration 10 uM, replicate 2
[5] = 24 h, 1 µM, compound concentration 1 uM, replicate 1
[6] = 24 h, 1 µM, compound concentration 1 uM, replicate 2
[7] = 24 h, 10 µM, compound concentration 10 uM, replicate 1
[8] = 24 h, 10 µM, compound concentration 10 uM, replicate 2
[9] = 48 h, 1 µM, compound concentration 1 uM, replicate 1
[10] = 48 h, 1 µM, compound concentration 1 uM, replicate 2
[11] = 48 h, 10 µM, compound concentration 10 uM, replicate 1
[12] = 48 h, 10 µM, compound concentration 10 uM, replicate 2

## COC(=N)c1nc2ccc3ncnc(Nc4ccc(OC)cc4F)c3c2s1
[1]
  Population Apoptotic (%): 55%
  Population Fragmented Nuclei (%): 30%
  Population Healthy Nuclei (%): 60%
  Population Hoechst High Intensity Objects (%): 17%
  Population Membrane Permeable-Phenotype (%): 3%
  Population Mitochondria Different-Phenotype (%): 3%
  Population Mitotic Cells (%): 44%
  Population Normal (%): 82%
  Population Pyknosed Nuclei (%): 9%
  Population Tubulin-Different-Phenotype (%): 1%
  Total Cell Count: 119
[2]
  Population Apoptotic (%): 28%
  Population Fragmented Nuclei (%): 50%
  Population Healthy Nuclei (%): 34%
  Population Hoechst High Intensity Objects (%): 33%
  Population Membrane Permeable-Phenotype (%): 6%
  Population Mitochondria Different-Phenotype (%): 6%
  Population Mitotic Cells (%): 71%
  Population Normal (%): 66%
  Population Pyknosed Nuclei (%): 15%
  Population Tubulin-Different-Phenotype (%): 6%
  Total Cell Count: 69
[3]
  Population Apoptotic (%): 76%
  Population Fragmented Nuclei (%): 20%
  Population Healthy Nuclei (%): 60%
  Population Hoechst High Intensity Objects (%): 11%
  Population Membrane Permeable-Phenotype (%): 7%
  Population Mitochondria Different-Phenotype (%): 0%
  Population Mitotic Cells (%): 23%
  Population Normal (%): 88%
  Population Pyknosed Nuclei (%): 18%
  Population Tubulin-Different-Phenotype (%): 1%
  Total Cell Count: 238
[4]
  Population Apoptotic (%): 100%
  Population Fragmented Nuclei (%): 57%
  Population Healthy Nuclei (%): 35%
  Population Hoechst High Intensity Objects (%): 30%
  Population Membrane Permeable-Phenotype (%): 5%
  Population Mitochondria Different-Phenotype (%): 5%
  Population Mitotic Cells (%): 0%
  Population Normal (%): 69%
  Population Pyknosed Nuclei (%): 7%
  Population Tubulin-Different-Phenotype (%): 5%
  Total Cell Count: 82
[5]
  Population Apoptotic (%): 77%
  Population Fragmented Nuclei (%): 41%
  Population Healthy Nuclei (%): 50%
  Population Hoechst High Intensity Objects (%): 19%
  Population Membrane Permeable-Phenotype (%): 8%
  Population Mitochondria Different-Phenotype (%): 6%
  Population Mitotic Cells (%): 22%
  Population Normal (%): 80%
  Population Pyknosed Nuclei (%): 7%
  Population Tubulin-Different-Phenotype (%): 1%
  Total Cell Count: 146
[6]
  Population Apoptotic (%): 42%
  Population Fragmented Nuclei (%): 44%
  Population Healthy Nuclei (%): 36%
  Population Hoechst High Intensity Objects (%): 30%
  Population Membrane Permeable-Phenotype (%): 7%
  Population Mitochondria Different-Phenotype (%): 7%
  Population Mitotic Cells (%): 57%
  Population Normal (%): 69%
  Population Pyknosed Nuclei (%): 18%
  Population Tubulin-Different-Phenotype (%): 14%
  Total Cell Count: 55
[7]
  Population Apoptotic (%): 65%
  Population Fragmented Nuclei (%): 20%
  Population Healthy Nuclei (%): 62%
  Population Hoechst High Intensity Objects (%): 13%
  Population Membrane Permeable-Phenotype (%): 5%
  Population Mitochondria Different-Phenotype (%): 2%
  Population Mitotic Cells (%): 34%
  Population Normal (%): 86%
  Population Pyknosed Nuclei (%): 17%
  Population Tubulin-Different-Phenotype (%): 1%
  Total Cell Count: 246
[8]
  Population Apoptotic (%): 50%
  Population Fragmented Nuclei (%): 54%
  Population Healthy Nuclei (%): 37%
  Population Hoechst High Intensity Objects (%): 30%
  Population Membrane Permeable-Phenotype (%): 10%
  Population Mitochondria Different-Phenotype (%): 5%
  Population Mitotic Cells (%): 50%
  Population Normal (%): 69%
  Population Pyknosed Nuclei (%): 7%
  Population Tubulin-Different-Phenotype (%): 10%
  Total Cell Count: 73

## O=C1N/C(=N/c2ccccc2F)S/C1=C\c1ccc(C(=O)O)cc1
[1]
  Population Apoptotic (%): 68%
  Population Fragmented Nuclei (%): 29%
  Population Healthy Nuclei (%): 37%
  Population Hoechst High Intensity Objects (%): 13%
  Population Membrane Permeable-Phenotype (%): 27%
  Population Mitochondria Different-Phenotype (%): 2%
  Population Mitotic Cells (%): 31%
  Population Normal (%): 86%
  Population Pyknosed Nuclei (%): 32%
  Population Tubulin-Different-Phenotype (%): 19%
  Total Cell Count: 112
[2]
  Population Apoptotic (%): 0%
  Population Fragmented Nuclei (%): 3%
  Population Healthy Nuclei (%): 92%
  Population Hoechst High Intensity Objects (%): 8%
  Population Membrane Permeable-Phenotype (%): 6%
  Population Mitochondria Different-Phenotype (%): 16%
  Population Mitotic Cells (%): 100%
  Population Normal (%): 91%
  Population Pyknosed Nuclei (%): 3%
  Population Tubulin-Different-Phenotype (%): 24%
  Total Cell Count: 66
[3]
  Population Apoptotic (%): 67%
  Population Fragmented Nuclei (%): 29%
  Population Healthy Nuclei (%): 51%
  Population Hoechst High Intensity Objects (%): 60%
  Population Membrane Permeable-Phenotype (%): 36%
  Population Mitochondria Different-Phenotype (%): 6%
  Population Mitotic Cells (%): 32%
  Population Normal (%): 39%
  Population Pyknosed Nuclei (%): 19%
  Population Tubulin-Different-Phenotype (%): 51%
  Total Cell Count: 406
[4]
  Population Apoptotic (%): 44%
  Population Fragmented Nuclei (%): 4%
  Population Healthy Nuclei (%): 81%
  Population Hoechst High Intensity Objects (%): 8%
  Population Membrane Permeable-Phenotype (%): 1%
  Population Mitochondria Different-Phenotype (%): 9%
  Population Mitotic Cells (%): 55%
  Population Normal (%): 91%
  Population Pyknosed Nuclei (%): 14%
  Population Tubulin-Different-Phenotype (%): 9%
  Total Cell Count: 59
[5]
  Population Apoptotic (%): 55%
  Population Fragmented Nuclei (%): 26%
  Population Healthy Nuclei (%): 47%
  Population Hoechst High Intensity Objects (%): 14%
  Population Membrane Permeable-Phenotype (%): 36%
  Population Mitochondria Different-Phenotype (%): 5%
  Population Mitotic Cells (%): 45%
  Population Normal (%): 85%
  Population Pyknosed Nuclei (%): 26%
  Population Tubulin-Different-Phenotype (%): 41%
  Total Cell Count: 89
[6]
  Population Apoptotic (%): 0%
  Population Fragmented Nuclei (%): 7%
  Population Healthy Nuclei (%): 85%
  Population Hoechst High Intensity Objects (%): 5%
  Population Membrane Permeable-Phenotype (%): 5%
  Population Mitochondria Different-Phenotype (%): 10%
  Population Mitotic Cells (%): 100%
  Population Normal (%): 94%
  Population Pyknosed Nuclei (%): 7%
  Population Tubulin-Different-Phenotype (%): 23%
  Total Cell Count: 69
[7]
  Population Apoptotic (%): 65%
  Population Fragmented Nuclei (%): 18%
  Population Healthy Nuclei (%): 63%
  Population Hoechst High Intensity Objects (%): 20%
  Population Membrane Permeable-Phenotype (%): 29%
  Population Mitochondria Different-Phenotype (%): 5%
  Population Mitotic Cells (%): 34%
  Population Normal (%): 79%
  Population Pyknosed Nuclei (%): 18%
  Population Tubulin-Different-Phenotype (%): 33%
  Total Cell Count: 181
[8]
  Population Apoptotic (%): 60%
  Population Fragmented Nuclei (%): 5%
  Population Healthy Nuclei (%): 88%
  Population Hoechst High Intensity Objects (%): 5%
  Population Membrane Permeable-Phenotype (%): 2%
  Population Mitochondria Different-Phenotype (%): 6%
  Population Mitotic Cells (%): 40%
  Population Normal (%): 94%
  Population Pyknosed Nuclei (%): 5%
  Population Tubulin-Different-Phenotype (%): 16%
  Total Cell Count: 73
[9]
  Population Apoptotic (%): 52%
  Population Fragmented Nuclei (%): 35%
  Population Healthy Nuclei (%): 46%
  Population Hoechst High Intensity Objects (%): 19%
  Population Membrane Permeable-Phenotype (%): 20%
  Population Mitochondria Different-Phenotype (%): 0%
  Population Mitotic Cells (%): 47%
  Population Normal (%): 80%
  Population Pyknosed Nuclei (%): 17%
  Population Tubulin-Different-Phenotype (%): 20%
  Total Cell Count: 118
[10]
  Population Apoptotic (%): 50%
  Population Fragmented Nuclei (%): 26%
  Population Healthy Nuclei (%): 71%
  Population Hoechst High Intensity Objects (%): 30%
  Population Membrane Permeable-Phenotype (%): 18%
  Population Mitochondria Different-Phenotype (%): 3%
  Population Mitotic Cells (%): 50%
  Population Normal (%): 69%
  Population Pyknosed Nuclei (%): 1%
  Population Tubulin-Different-Phenotype (%): 33%
  Total Cell Count: 161
[11]
  Population Apoptotic (%): 53%
  Population Fragmented Nuclei (%): 43%
  Population Healthy Nuclei (%): 47%
  Population Hoechst High Intensity Objects (%): 56%
  Population Membrane Permeable-Phenotype (%): 29%
  Population Mitochondria Different-Phenotype (%): 2%
  Population Mitotic Cells (%): 46%
  Population Normal (%): 43%
  Population Pyknosed Nuclei (%): 9%
  Population Tubulin-Different-Phenotype (%): 36%
  Total Cell Count: 370
[12]
  Population Apoptotic (%): 40%
  Population Fragmented Nuclei (%): 23%
  Population Healthy Nuclei (%): 69%
  Population Hoechst High Intensity Objects (%): 15%
  Population Membrane Permeable-Phenotype (%): 16%
  Population Mitochondria Different-Phenotype (%): 0%
  Population Mitotic Cells (%): 60%
  Population Normal (%): 84%
  Population Pyknosed Nuclei (%): 6%
  Population Tubulin-Different-Phenotype (%): 18%
  Total Cell Count: 90
